Converted amounts (≈) assume the structure as drawn.
Tests used:
[1] = system: Escherichia coli; assay: Antimicrobial activity against Escherichia coli after 24 hrs by tube dilution method; assay type: functional
How it was run: (§1)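 Tube dilution in DMSO (stock 100 mg/ml) with serial dilutions; incubation 37 °C for 48 h for C. albicans (other organisms' times truncated in text). MIC read as lowest concentration inhibiting visible growth. Norfloxacin (bacteria) and fluconazole (fungi) as reference drugs.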

[2] = system: Candida albicans; assay: Antimicrobial activity against Candida albicans after 48 hrs by tube dilution method; assay type: functional; how it was run: as §1
[3] = system: Staphylococcus aureus; assay: Antimicrobial activity against Staphylococcus aureus after 24 hrs by tube dilution method; assay type: functional; how it was run: as §1
[4] = system: Aspergillus niger; assay: Antimicrobial activity against Aspergillus niger after 7 days by tube dilution method; assay type: functional; conditions: 168 h; how it was run: as §1
[5] = system: Bacillus subtilis; assay: Antimicrobial activity against Bacillus subtilis after 24 hrs by tube dilution method; assay type: functional; how it was run: as §1
[6] = Cytotoxicity against human HEL cells assessed as alteration in cell morphology; assay type: cell-based
How it was run: (§2)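 Uninfected cell cultures tested in parallel with the CPE-reduction antiviral assay; cells grown to confluency, then serial compound dilutions added and incubated at 37 °C (3 days in the parallel antiviral set-up). Read-out is microscopic examination of morphology; value is the minimum cytotoxic concentration, the lowest causing a microscopically detectable alteration of normal cell morphology.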

[7] = system: Coxsackievirus B4; assay: Antiviral activity against Coxsackievirus B4 infected in african green monkey Vero cells assessed as reduction in virus-induced cytopathogenicity after 3 days; assay type: functional, organism-based; conditions: Enterovirus B, 72 h
[8] = Cytotoxicity against human HeLa cells assessed as alteration in cell morphology; assay type: cell-based; how it was run: as §2
[9] = system: Vesicular stomatitis virus; assay: Antiviral activity against VSV infected in human HeLa cells assessed as reduction in virus-induced cytopathogenicity after 3 days; assay type: functional, organism-based; conditions: 72 h
[10] = system: Sindbis virus; assay: Antiviral activity against Sindbis virus infected in african green monkey Vero cells assessed as reduction in virus-induced cytopathogenicity after 3 days; assay type: functional, organism-based; conditions: 72 h
[11] = system: Coxsackievirus B4; assay: Antiviral activity against Coxsackievirus B4 infected in human HeLa cells assessed as reduction in virus-induced cytopathogenicity after 3 days; assay type: functional, organism-based; conditions: Enterovirus B, 72 h
[12] = system: Respiratory syncytial virus; assay: Antiviral activity against RSV infected in human HeLa cells assessed as reduction in virus-induced cytopathogenicity after 3 days; assay type: functional, organism-based; conditions: 72 h
[13] = system: Mammalian orthoreovirus 1; assay: Antiviral activity against Reovirus 1 infected in african green monkey Vero cells assessed as reduction in virus-induced cytopathogenicity after 3 days; assay type: functional, organism-based; conditions: Mammalian orthoreovirus 1, Vero, 72 h
[14] = system: Human respirovirus 3; assay: Antiviral activity against Parainfluenza-3 virus infected in african green monkey Vero cells assessed as reduction in virus-induced cytopathogenicity after 3 days; assay type: functional, organism-based; conditions: Human respirovirus 3, Vero, 72 h
[15] = system: Vesicular stomatitis virus; assay: Antiviral activity against VSV infected in human HEL cells assessed as reduction in virus-induced cytopathogenicity after 3 days; assay type: functional, organism-based; conditions: 72 h
[16] = system: Human alphaherpesvirus 1; assay: Antiviral activity against HSV1 KOS infected in human HEL cells assessed as reduction in virus-induced cytopathogenicity after 3 days; assay type: functional, organism-based; conditions: Human alphaherpesvirus 1, KOS, 72 h
[17] = system: Human alphaherpesvirus 2; assay: Antiviral activity against HSV2 G infected in human HEL cells assessed as reduction in virus-induced cytopathogenicity after 3 days; assay type: functional, organism-based; conditions: Human alphaherpesvirus 2, strain G, 72 h
[18] = system: Human alphaherpesvirus 1; assay: Antiviral activity against thymidine kinase-deficient acyclovir-resistant HSV1 KOS infected in human HEL cells assessed as reduction in virus-induced cytopathogenicity after 3 days; assay type: functional, organism-based; conditions: Human alphaherpesvirus 1, KOS, 72 h
[19] = system: Punta Toro virus; assay: Antiviral activity against Punta Toro virus infected in african green monkey Vero cells assessed as reduction in virus-induced cytopathogenicity after 3 days; assay type: functional, organism-based; conditions: 72 h
[20] = Cytotoxicity against african green monkey Vero cells assessed as alteration in cell morphology; assay type: cell-based; conditions: chlorocebus sabaeus; how it was run: as §2

Compound	MBC [1] [µM]	MIC [1] [µM]	MFC [2] [µM]	MIC [2] [µM]	MBC [3] [µM]	MIC [3] [µM]	MFC [4] [µM]	MIC [4] [µM]	MBC [5] [µM]	MIC [5] [µM]	also measured
Clc1ccccc1-c1ncc[nH]1	561 (≈ 100 µg/mL)	702 (≈ 125 µg/mL)	561 (≈ 100 µg/mL)	702 (≈ 125 µg/mL)	561 (≈ 100 µg/mL)	35 (≈ 6.25 µg/mL)	280 (≈ 50 µg/mL)	35 (≈ 6.25 µg/mL)	561 (≈ 100 µg/mL)	702 (≈ 125 µg/mL)	–
Clc1cccc(-c2ncc[nH]2)c1	561 (≈ 100 µg/mL)	702 (≈ 125 µg/mL)	280 (≈ 50 µg/mL)	35 (≈ 6.25 µg/mL)	35 (≈ 6.25 µg/mL)	4 (≈ 0.714 µg/mL)	280 (≈ 50 µg/mL)	35 (≈ 6.25 µg/mL)	140 (≈ 25 µg/mL)	17 (≈ 3.04 µg/mL)	–
Cc1cccc(-c2ncc[nH]2)c1C	36 (≈ 6.2 µg/mL)	4 (≈ 0.689 µg/mL)	289 (≈ 49.8 µg/mL)	72 (≈ 12.4 µg/mL)	36 (≈ 6.2 µg/mL)	4 (≈ 0.689 µg/mL)	144 (≈ 24.8 µg/mL)	17 (≈ 2.93 µg/mL)	36 (≈ 6.2 µg/mL)	4 (≈ 0.689 µg/mL)	–
O=[N+]([O-])c1ccccc1-c1ncc[nH]1	33 (≈ 6.24 µg/mL)	4 (≈ 0.757 µg/mL)	264 (≈ 49.9 µg/mL)	33 (≈ 6.24 µg/mL)	33 (≈ 6.24 µg/mL)	4 (≈ 0.757 µg/mL)	264 (≈ 49.9 µg/mL)	33 (≈ 6.24 µg/mL)	33 (≈ 6.24 µg/mL)	4 (≈ 0.757 µg/mL)	–
COc1ccc(-c2nccn2C(=O)c2ccccc2Br)cc1	628 (≈ 224 µg/mL)	33 (≈ 11.8 µg/mL)	134 (≈ 47.9 µg/mL)	16 (≈ 5.72 µg/mL)	134 (≈ 47.9 µg/mL)	16 (≈ 5.72 µg/mL)	134 (≈ 47.9 µg/mL)	16 (≈ 5.72 µg/mL)	628 (≈ 224 µg/mL)	16 (≈ 5.72 µg/mL)	MCC [6]: > 100 µg/mL; EC50 [7]: > 100 µg/mL; MCC [8]: > 100 µg/mL; EC50 [9]: > 100 µg/mL; EC50 [10]: > 100 µg/mL; EC50 [11]: > 100 µg/mL; EC50 [12]: > 100 µg/mL; EC50 [13]: > 100 µg/mL; EC50 [14]: > 100 µg/mL; EC50 [15]: > 100 µg/mL; EC50 [16]: > 100 µg/mL; EC50 [17]: > 100 µg/mL; EC50 [18]: > 100 µg/mL; EC50 [19]: > 100 µg/mL; MCC [20]: > 100 µg/mL
O=[N+]([O-])c1ccc(-c2ncc[nH]2)cc1	33 (≈ 6.24 µg/mL)	4 (≈ 0.757 µg/mL)	264 (≈ 49.9 µg/mL)	33 (≈ 6.24 µg/mL)	33 (≈ 6.24 µg/mL)	4 (≈ 0.757 µg/mL)	264 (≈ 49.9 µg/mL)	33 (≈ 6.24 µg/mL)	132 (≈ 25 µg/mL)	16 (≈ 3.03 µg/mL)	–
Brc1ccc(-c2ncc[nH]2)cc1	28 (≈ 6.25 µg/mL)	3 (≈ 0.669 µg/mL)	224 (≈ 50 µg/mL)	28 (≈ 6.25 µg/mL)	28 (≈ 6.25 µg/mL)	3 (≈ 0.669 µg/mL)	112 (≈ 25 µg/mL)	14 (≈ 3.12 µg/mL)	28 (≈ 6.25 µg/mL)	3 (≈ 0.669 µg/mL)	–
Nc1nc2c(ncn2COC(CO)CO)c(=O)[nH]1 [GANCICLOVIR]	–	–	–	–	–	–	–	–	–	–	MCC [6]: > 100 µg/mL; EC50 [15]: > 100 µg/mL; EC50 [16]: 0.06 µg/mL (≈ 0.235 µM); EC50 [17]: 0.06 µg/mL (≈ 0.235 µM); EC50 [18]: 1 µg/mL (≈ 3.92 µM)
CCn1cc(C(=O)O)c(=O)c2cc(F)c(N3CCNCC3)cc21 [NORFLOXACIN]	19 (≈ 6.07 µg/mL)	2 (≈ 0.639 µg/mL)	–	–	19 (≈ 6.07 µg/mL)	2 (≈ 0.639 µg/mL)	–	–	19 (≈ 6.07 µg/mL)	2 (≈ 0.639 µg/mL)	–
Clc1ccc(-c2ncc[nH]2)cc1	702 (≈ 125 µg/mL)	8 (≈ 1.43 µg/mL)	280 (≈ 50 µg/mL)	35 (≈ 6.25 µg/mL)	35 (≈ 6.25 µg/mL)	4 (≈ 0.714 µg/mL)	561 (≈ 100 µg/mL)	702 (≈ 125 µg/mL)	702 (≈ 125 µg/mL)	8 (≈ 1.43 µg/mL)	–
O=C(O)c1ccccc1-c1ncc[nH]1	265 (≈ 49.9 µg/mL)	4 (≈ 0.753 µg/mL)	526 (≈ 99 µg/mL)	66 (≈ 12.4 µg/mL)	531 (≈ 99.9 µg/mL)	4 (≈ 0.753 µg/mL)	265 (≈ 49.9 µg/mL)	33 (≈ 6.21 µg/mL)	33 (≈ 6.21 µg/mL)	4 (≈ 0.753 µg/mL)	–
O=[N+]([O-])c1cccc(-c2ncc[nH]2)c1	33 (≈ 6.24 µg/mL)	4 (≈ 0.757 µg/mL)	264 (≈ 49.9 µg/mL)	33 (≈ 6.24 µg/mL)	33 (≈ 6.24 µg/mL)	4 (≈ 0.757 µg/mL)	264 (≈ 49.9 µg/mL)	33 (≈ 6.24 µg/mL)	33 (≈ 6.24 µg/mL)	4 (≈ 0.757 µg/mL)	–
Nc1ncnc2c1ncn2C[C@H](O)CO [(S)-DHPA]	–	–	–	–	–	–	–	–	–	–	EC50 [7]: > 250 µg/mL; MCC [8]: > 250 µg/mL; EC50 [9]: > 250 µg/mL; EC50 [10]: > 250 µg/mL; EC50 [11]: > 250 µg/mL; EC50 [12]: > 250 µg/mL; EC50 [13]: > 250 µg/mL; EC50 [14]: > 250 µg/mL; EC50 [19]: > 250 µg/mL; MCC [20]: > 250 µg/mL
NC(=O)c1ncn([C@@H]2O[C@H](CO)[C@@H](O)[C@H]2O)n1 [RIBAVIRIN]	–	–	–	–	–	–	–	–	–	–	MCC [6]: > 250 µg/mL; EC50 [7]: > 250 µg/mL; MCC [8]: > 250 µg/mL; EC50 [10]: > 250 µg/mL; EC50 [13]: > 250 µg/mL; EC50 [16]: > 250 µg/mL; EC50 [17]: > 250 µg/mL; EC50 [18]: > 250 µg/mL; MCC [20]: > 250 µg/mL
COc1ccc(-c2ncc[nH]2)cc1	263 (≈ 45.8 µg/mL)	32 (≈ 5.57 µg/mL)	526 (≈ 91.6 µg/mL)	65 (≈ 11.3 µg/mL)	32 (≈ 5.57 µg/mL)	4 (≈ 0.697 µg/mL)	526 (≈ 91.6 µg/mL)	65 (≈ 11.3 µg/mL)	32 (≈ 5.57 µg/mL)	4 (≈ 0.697 µg/mL)	–
OC(Cn1cncn1)(Cn1cncn1)c1ccc(F)cc1F [FLUCONAZOLE]	–	–	40 (≈ 12.3 µg/mL)	1 (≈ 0.306 µg/mL)	–	–	40 (≈ 12.3 µg/mL)	1 (≈ 0.306 µg/mL)	–	–	–
Nc1ccn(C[C@@H](CO)OCP(=O)(O)O)c(=O)n1.O.O [CIDOFOVIR]	–	–	–	–	–	–	–	–	–	–	MCC [6]: > 250 µg/mL; EC50 [15]: > 250 µg/mL; EC50 [17]: 2 µg/mL; EC50 [18]: 2 µg/mL
c1ccc(-c2ncc[nH]2)cc1 [2-PHENYLIMIDAZOLE]	43 (≈ 6.2 µg/mL)	5 (≈ 0.721 µg/mL)	347 (≈ 50 µg/mL)	43 (≈ 6.2 µg/mL)	43 (≈ 6.2 µg/mL)	5 (≈ 0.721 µg/mL)	694 (≈ 100 µg/mL)	86 (≈ 12.4 µg/mL)	43 (≈ 6.2 µg/mL)	5 (≈ 0.721 µg/mL)	–
O=c1[nH]c(=O)n([C@H]2C[C@H](O)[C@@H](CO)O2)cc1/C=C/Br [BRIVUDINE]	–	–	–	–	–	–	–	–	–	–	MCC [6]: > 250 µg/mL; EC50 [15]: > 250 µg/mL; EC50 [16]: 0.04 µg/mL (≈ 0.12 µM); EC50 [17]: 29 µg/mL (≈ 87.1 µM); EC50 [18]: 96 µg/mL (≈ 288 µM)
